pKi: −log10 of the molar value. Square brackets hold non-standard residues; d marks the D form. Peptide text beside a SMILES is read from it. sY = N[C@@H](Cc1ccc(OS(=O)(=O)O)cc1)C(=O)O; Nle = CCCC[C@H](N)C(=O)O
Target: Receptor-type tyrosine-protein phosphatase F (Homo sapiens) (UniProt P10586)
Assay: Inhibitory activity against phosphatase (LAR) at a concentration of 100 uM
In short: (§1)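 Purified recombinant human enzyme constructs; PTP1B is a C-terminally truncated soluble form, tested alongside LAR and SHP-2. Activity is read as the initial rate of p-nitrophenyl phosphate (pNPP) hydrolysis and reported as percent inhibition. PTP1B is tested at 100, 10 and 1 µM, or 10 and 1 µM in the salicylate series; LAR and SHP-2 at 100 µM.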

Chain of Receptor-type tyrosine-protein phosphatase F (Homo sapiens) (P10586 whole entry): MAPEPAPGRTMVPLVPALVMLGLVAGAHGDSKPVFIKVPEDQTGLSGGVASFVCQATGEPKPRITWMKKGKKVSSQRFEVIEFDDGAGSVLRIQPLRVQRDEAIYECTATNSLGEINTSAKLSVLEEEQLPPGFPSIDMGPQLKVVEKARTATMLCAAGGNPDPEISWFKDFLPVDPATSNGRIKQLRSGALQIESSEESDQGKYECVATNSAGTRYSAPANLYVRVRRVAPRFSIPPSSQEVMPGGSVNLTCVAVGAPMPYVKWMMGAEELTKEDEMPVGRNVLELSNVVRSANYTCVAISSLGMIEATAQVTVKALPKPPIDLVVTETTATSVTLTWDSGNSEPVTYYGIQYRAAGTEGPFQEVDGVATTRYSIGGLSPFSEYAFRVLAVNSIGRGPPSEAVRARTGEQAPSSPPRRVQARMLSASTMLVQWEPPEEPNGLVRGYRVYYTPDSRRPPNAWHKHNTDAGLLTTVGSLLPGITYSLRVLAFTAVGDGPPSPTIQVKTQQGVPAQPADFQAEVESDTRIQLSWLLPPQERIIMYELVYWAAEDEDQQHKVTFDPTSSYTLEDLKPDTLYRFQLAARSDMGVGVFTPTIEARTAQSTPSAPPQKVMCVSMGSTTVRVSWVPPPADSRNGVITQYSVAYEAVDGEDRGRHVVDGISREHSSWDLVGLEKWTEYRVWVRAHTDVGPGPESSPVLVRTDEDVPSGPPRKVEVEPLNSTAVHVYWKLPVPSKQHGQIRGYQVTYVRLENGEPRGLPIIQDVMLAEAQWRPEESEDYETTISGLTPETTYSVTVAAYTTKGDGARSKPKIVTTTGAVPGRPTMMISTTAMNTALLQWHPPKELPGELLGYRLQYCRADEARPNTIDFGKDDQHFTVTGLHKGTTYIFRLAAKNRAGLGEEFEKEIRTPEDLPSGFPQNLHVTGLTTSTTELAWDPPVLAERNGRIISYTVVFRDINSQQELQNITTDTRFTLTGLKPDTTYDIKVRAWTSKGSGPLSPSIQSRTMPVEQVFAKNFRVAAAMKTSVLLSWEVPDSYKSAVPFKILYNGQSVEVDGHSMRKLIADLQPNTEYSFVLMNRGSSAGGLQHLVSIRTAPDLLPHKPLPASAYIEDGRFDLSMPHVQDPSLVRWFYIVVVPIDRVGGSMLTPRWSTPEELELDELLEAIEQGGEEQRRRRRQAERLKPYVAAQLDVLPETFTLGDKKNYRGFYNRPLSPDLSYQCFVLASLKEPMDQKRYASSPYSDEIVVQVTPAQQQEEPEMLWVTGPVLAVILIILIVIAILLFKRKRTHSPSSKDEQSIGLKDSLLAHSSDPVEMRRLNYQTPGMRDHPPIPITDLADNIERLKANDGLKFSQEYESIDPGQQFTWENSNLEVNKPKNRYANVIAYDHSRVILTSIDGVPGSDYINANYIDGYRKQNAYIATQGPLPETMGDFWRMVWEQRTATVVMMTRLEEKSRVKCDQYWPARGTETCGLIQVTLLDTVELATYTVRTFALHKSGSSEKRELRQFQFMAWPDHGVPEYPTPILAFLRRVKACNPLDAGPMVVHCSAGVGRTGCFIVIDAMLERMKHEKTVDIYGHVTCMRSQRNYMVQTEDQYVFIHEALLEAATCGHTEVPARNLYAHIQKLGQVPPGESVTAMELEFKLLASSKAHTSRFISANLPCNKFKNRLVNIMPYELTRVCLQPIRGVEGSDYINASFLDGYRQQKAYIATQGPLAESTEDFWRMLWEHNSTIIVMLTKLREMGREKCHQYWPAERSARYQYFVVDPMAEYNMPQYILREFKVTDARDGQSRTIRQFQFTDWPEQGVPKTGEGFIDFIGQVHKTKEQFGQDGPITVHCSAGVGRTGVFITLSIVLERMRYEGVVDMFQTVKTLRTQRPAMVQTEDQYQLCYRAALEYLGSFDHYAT

Going from `CCCCCNC(=O)[C@H](Cc1ccc(OC(C(=O)O)C(=O)O)cc1)NC(=O)[C@H](COCc1ccccc1)NC(=O)OC(C)(C)C` to `CCCCCNC(=O)[C@H](Cc1ccc(OC(C(=O)O)C(=O)O)cc1)NC(=O)[C@H](CCSC)NC(=O)OC(C)(C)C`, the inhibition falls from 3% to 0%.

`CCCCCNC(=O)[C@H](Cc1ccc(OC(C(=O)O)C(=O)O)cc1)NC(=O)[C@@H](NC(=O)OC(C)(C)C)C(C)C` and `CCCCCNC(=O)[C@H](Cc1ccc(OCC(=O)O)c(C(=O)O)c1)NC(=O)[C@H](Cc1ccccc1)NC(=O)Cc1ccc(C(F)(F)F)cc1` are the same in inhibition: 0% for the first, 0% for the second.

System: not listed separately
Assay: Uptake of 2-DOG (2-deoxyglucose) into L6 myocytes in the presence of half-maximal concentration of insulin at 100 uM
Format: functional, Rattus norvegicus
In short: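 L6 myotubes are exposed to compound at 100 µM with 10 nM insulin, a dose eliciting about 50% of maximal uptake. The initial rate of 2-[3H]deoxyglucose uptake is measured, with L-[14C]glucose marking extracellular space, and normalized to recovered lysate protein. Net insulin-dependent transport with inhibitor is expressed as a percent of that without inhibitor.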

Going from `CCCCCNC(=O)[C@H](Cc1ccc(OC(C(=O)O)C(=O)O)cc1)NC(=O)[C@H](COCc1ccccc1)NC(=O)OC(C)(C)C` to `CCCCCNC(=O)[C@H](Cc1ccc(OC(C(=O)O)C(=O)O)cc1)NC(=O)[C@H](CCSC)NC(=O)OC(C)(C)C`, the “Control Uptake” value falls from 79% to 74%.

In the case of `CCCCCNC(=O)[C@H](Cc1ccc(OCC(=O)O)c(C(=O)O)c1)NC(=O)[C@H](Cc1ccccc1)NC(=O)Cc1ccc(C(F)(F)F)cc1`, the “Control Uptake” value was 130%.

Target: T1, Tyrosine-protein phosphatase non-receptor type 11 (Homo sapiens) (UniProt Q06124)
T1 sequence (whole entry): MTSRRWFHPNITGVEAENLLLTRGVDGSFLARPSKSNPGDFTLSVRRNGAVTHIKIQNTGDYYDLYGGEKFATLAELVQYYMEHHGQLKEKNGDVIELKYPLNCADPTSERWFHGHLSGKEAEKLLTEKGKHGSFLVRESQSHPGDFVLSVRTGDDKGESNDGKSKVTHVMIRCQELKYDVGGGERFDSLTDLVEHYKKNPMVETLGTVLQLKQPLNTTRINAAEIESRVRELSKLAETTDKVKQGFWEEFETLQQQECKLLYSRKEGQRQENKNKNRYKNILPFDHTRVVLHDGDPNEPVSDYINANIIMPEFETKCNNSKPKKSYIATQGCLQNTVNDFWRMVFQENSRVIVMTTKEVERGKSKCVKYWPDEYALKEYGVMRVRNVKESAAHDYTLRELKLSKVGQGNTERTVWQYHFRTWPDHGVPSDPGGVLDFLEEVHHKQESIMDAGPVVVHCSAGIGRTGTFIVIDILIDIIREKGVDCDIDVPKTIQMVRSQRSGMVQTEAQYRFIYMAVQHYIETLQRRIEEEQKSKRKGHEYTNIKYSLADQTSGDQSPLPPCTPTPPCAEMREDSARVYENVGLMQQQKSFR
Assay: Inhibition of recombinant human phosphatase (SHP-2) at a concentration of 100 uM
In short: as §1

Going from `CCCCCNC(=O)[C@H](Cc1ccc(OC(C(=O)O)C(=O)O)cc1)NC(=O)[C@H](COCc1ccccc1)NC(=O)OC(C)(C)C` to `CCCCCNC(=O)[C@H](Cc1ccc(OC(C(=O)O)C(=O)O)cc1)NC(=O)[C@H](CCSC)NC(=O)OC(C)(C)C`, the inhibition rises from 0% to 4%.

With `CCCCCNC(=O)[C@H](Cc1ccc(OCC(=O)O)c(C(=O)O)c1)NC(=O)[C@H](Cc1ccccc1)NC(=O)Cc1ccc(C(F)(F)F)cc1` the inhibition was 28%.

Target: T2, Tyrosine-protein phosphatase non-receptor type 1 (Homo sapiens, UniProt P18031)
T2 sequence (P18031 whole entry): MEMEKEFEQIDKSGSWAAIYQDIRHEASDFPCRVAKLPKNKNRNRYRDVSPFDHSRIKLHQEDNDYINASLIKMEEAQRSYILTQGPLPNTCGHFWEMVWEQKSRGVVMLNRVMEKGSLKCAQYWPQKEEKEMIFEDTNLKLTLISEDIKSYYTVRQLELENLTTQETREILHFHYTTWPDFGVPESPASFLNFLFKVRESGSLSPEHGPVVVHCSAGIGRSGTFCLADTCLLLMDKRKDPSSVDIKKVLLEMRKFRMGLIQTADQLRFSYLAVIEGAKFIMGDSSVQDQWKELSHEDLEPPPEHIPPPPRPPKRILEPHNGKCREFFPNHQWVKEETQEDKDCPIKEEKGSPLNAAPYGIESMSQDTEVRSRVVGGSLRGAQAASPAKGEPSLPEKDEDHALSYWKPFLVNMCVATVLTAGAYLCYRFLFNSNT
Assay: Inhibitory activity against human protein tyrosine phosphatase 1B (PTP1B)
In short: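 Ki against a C-terminally truncated, soluble recombinant human PTP1B. Initial rates of pNPP hydrolysis are measured, and the Ki is computed by the Cornish-Bowden direct linear method.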

First: CCCC[C@H](NC(=O)[C@H](Cc1ccc(OS(=O)(=O)O)cc1)NC(=O)[C@H](CC(=O)O)NC(C)=O)C(N)=O (Ac-Asp-[sY]-[Nle]-NH2)
Second: CCCCCNC(=O)[C@H](Cc1ccc(OCC(=O)O)c(C(=O)O)c1)NC(=O)[C@H](Cc1ccccc1)NC(=O)CCC(=O)O
The pKi of the first is 1.36 log units lower: 5.30 for the first, 6.66 for the second.

`CCCCCNC(=O)[C@H](Cc1ccc(OCC(=O)O)c(C(=O)O)c1)NC(=O)[C@H](Cc1ccccc1)NC(=O)Cc1ccc(C(F)(F)F)cc1` showed a pKi of 6.23.

Target: T3, Tyrosine-protein phosphatase non-receptor type 1 (Homo sapiens) (UniProt P18031)
T3 sequence (whole entry): T2 sequence (P18031 whole entry)
Assay: Inhibitory activity against human protein tyrosine phosphatase 1B (PTP1B) at a concentration of 1 uM
In short: as §1

Going from `CCCCCNC(=O)[C@H](Cc1ccc(OC(C(=O)O)C(=O)O)cc1)NC(=O)[C@H](COCc1ccccc1)NC(=O)OC(C)(C)C` to `CCCCCNC(=O)[C@H](Cc1ccc(OC(C(=O)O)C(=O)O)cc1)NC(=O)[C@H](CCSC)NC(=O)OC(C)(C)C`, the inhibition rises from 3% to 5%.

Compared with `CCCCCNC(=O)[C@H](Cc1ccc(OC(C(=O)O)C(=O)O)cc1)NC(=O)[C@@H](NC(=O)OC(C)(C)C)C(C)C`, `CCCCCNC(=O)[C@H](Cc1ccc(OCC(=O)O)c(C(=O)O)c1)NC(=O)[C@H](Cc1ccccc1)NC(=O)Cc1ccc(C(F)(F)F)cc1` is higher in inhibition: 3% for the first, 39% for the second.

Target: T3, Tyrosine-protein phosphatase non-receptor type 1 (Homo sapiens)
Assay: Inhibitory activity against human protein tyrosine phosphatase 1B (PTP1B) at a concentration of 100 uM
In short: as §1

Compared with `CCCCCNC(=O)[C@H](Cc1ccc(OC(C(=O)O)C(=O)O)cc1)NC(=O)[C@H](COCc1ccccc1)NC(=O)OC(C)(C)C`, `CCCCCNC(=O)[C@H](Cc1ccc(OC(C(=O)O)C(=O)O)cc1)NC(=O)[C@H](CCSC)NC(=O)OC(C)(C)C` is higher in inhibition: 71% for the first, 82% for the second.

With `CCCCCNC(=O)[C@H](Cc1ccc(OC(C(=O)O)C(=O)O)cc1)NC(=O)[C@@H](NC(=O)OC(C)(C)C)C(C)C` the inhibition was 72%.

Target: T3, Tyrosine-protein phosphatase non-receptor type 1 (Homo sapiens)
Assay: Inhibitory activity against human protein tyrosine phosphatase 1B (PTP1B) at a concentration of 10 uM
In short: as §1

Going from `CCCCCNC(=O)[C@H](Cc1ccc(OC(C(=O)O)C(=O)O)cc1)NC(=O)[C@H](COCc1ccccc1)NC(=O)OC(C)(C)C` to `CCCCCNC(=O)[C@H](Cc1ccc(OC(C(=O)O)C(=O)O)cc1)NC(=O)[C@H](CCSC)NC(=O)OC(C)(C)C`, the inhibition rises from 19% to 25%.

Compared with `CCCCCNC(=O)[C@H](Cc1ccc(OC(C(=O)O)C(=O)O)cc1)NC(=O)[C@@H](NC(=O)OC(C)(C)C)C(C)C`, `CCCCCNC(=O)[C@H](Cc1ccc(OCC(=O)O)c(C(=O)O)c1)NC(=O)[C@H](Cc1ccccc1)NC(=O)Cc1ccc(C(F)(F)F)cc1` is higher in inhibition: 18% for the first, 85% for the second.

Target: Tyrosine-protein phosphatase non-receptor type 11, SHP-2 (Homo sapiens) (UniProt Q06124)
Assay: Inhibitory activity against phosphatase (SHP-2) at a concentration of 100 uM

In the case of `CCCCCNC(=O)[C@H](Cc1ccc(OC(C(=O)O)C(=O)O)cc1)NC(=O)[C@@H](NC(=O)OC(C)(C)C)C(C)C`, the inhibition was 0%.
